Screening results deposited in PubChem by Sanford-Burnham Center for Chemical Genomics.
Scp-1 inhibitor = blocks human Scp-1 phosphatase activity. Recombinant Scp1, phosphopeptide, malachite green phosphate absorbance. inhibition, % at 20 µM. actives 0.88% (n = 340,000). AID 493091;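 active = inhibition above about 50% at 20 µM, limit read from the data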;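 also: plate controls were DMSO wells with enzyme for no effect and wells lacking enzyme for full effect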
Target sequence (Q9GZU7 76-261 limits assumed): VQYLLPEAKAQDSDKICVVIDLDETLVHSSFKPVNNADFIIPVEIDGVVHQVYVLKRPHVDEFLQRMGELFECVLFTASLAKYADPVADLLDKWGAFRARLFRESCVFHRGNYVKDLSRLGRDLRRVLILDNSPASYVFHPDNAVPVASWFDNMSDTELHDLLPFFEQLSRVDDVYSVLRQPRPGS
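Assay system: SCP-1 catalytic fragment, aa 76-261 | Buffer or medium: Tris acetate buffer pH 5.5 with MgCl2 and Tween-20 | Compound: One concentration, 20 µM, with 1.0% DMSO | Also added: Phospho 17-mer peptide substrate | Signal: Absorbance at 630 nm | Incubation: 45 min enzyme reaction at room temperature | Measure: % inhibition of SCP-1 phosphate liberation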
LMPTP block = LMPTP (human) inhibition. P24666. recombinant LMPTP-A, OMFP fluorogenic substrate, fluorescence intensity. inhibition, % at 20 µM. actives 0.22% (n = 360,000);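 active = compounds that cut the enzyme signal by at least half of the control window in the single-dose screen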;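 also: plate controls were DMSO wells with enzyme plus substrate for no effect and substrate without enzyme for full effect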
Target sequence (P24666 whole entry, looked up): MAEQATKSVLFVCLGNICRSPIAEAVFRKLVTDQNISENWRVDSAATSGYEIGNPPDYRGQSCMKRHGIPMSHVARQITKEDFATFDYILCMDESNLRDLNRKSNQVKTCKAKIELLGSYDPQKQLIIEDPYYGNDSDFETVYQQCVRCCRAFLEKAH
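Material: LMPTP-A; amount: 0.625 nM enzyme; doses: single 20 µM dose; times: reaction 50 min, room temperature, dark; technique: fluorescence intensity of OMFP turnover product; benchmarks: no-enzyme and uninhibited controls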
DNMT1 block = DNMT1 (human) enzyme inhibition | inhibition (reported as % activation of signal), % at 10 µM | DNMT1 molecular beacon, Hinp1I cleavage, fluorescence | actives 0.83% (n = 360,000); in the data active = inhibition above about 50%
SUMO1 PPI mod = alters human SUMO1 binding to SIM partners | P63165 | SUMO1 binding to a labelled peptide, TR-FRET, 1 h | inhibition, % at 20 µM | actives 0.33% (n = 360,000); in the data active = inhibition above about 37%
Target sequence (P63165 whole entry, looked up): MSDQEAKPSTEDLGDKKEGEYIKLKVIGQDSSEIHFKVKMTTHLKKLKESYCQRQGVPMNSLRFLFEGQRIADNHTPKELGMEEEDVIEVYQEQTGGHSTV
STEP block = inhibitors of human striatal-enriched phosphatase STEP; inhibition, % at 20 µM; recombinant STEP, OMFP fluorogenic substrate, fluorescence; P54829; actives 0.25% (n = 360,000);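 active = inhibition at 20 µM, scaled per plate between control wells, above about 37%, limit read from the data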;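 also: 0% = DMSO with enzyme and substrate and 100% = substrate only without enzyme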
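Material: STEP (striatal-enriched tyrosine phosphatase) enzyme, cell-free | Medium: 50 mM Bis-Tris pH 6.0 with 2.5 mM DTT and 0.005% Tween 20 | Read-out: Percent inhibition scaled to no-enzyme and uninhibited-enzyme controls, plate-pattern corrected | Signal: Fluorescence read at 480 nm ex / 540 nm em | Times: 20 min reaction, room temperature, in the dark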
* = called active by the depositor. Compounds with a hit are over-represented: about 1.7% of the library has one in this group of screens.

How did O=C(CN1CCN(S(=O)(=O)c2ccc(F)cc2)CC1)c1ccc(O)c(O)c1 do in these assays?
Scp-1 inhibitor: -2.3; LMPTP block: 66.2*; DNMT1 block: 2.1; SUMO1 PPI mod: -1.5; STEP block: 2.1

Results for CN(C)CCN(C)C1CN(Cc2ccc(F)cc2)S(=O)(=O)C1 (stereo unspecified) ?
LMPTP block: 1.8; DNMT1 block: 11.8; SUMO1 PPI mod: 1.9; STEP block: 3.3

What do the screens show for `COc1ccc(Cl)cc1Nc1nc(-c2sc(NC(=O)C(C)(C)C)nc2C)cs1`?
Scp-1 inhibitor: 2.4; LMPTP block: 2.2; DNMT1 block: -44.5; SUMO1 PPI mod: 87.5*; STEP block: 0.7

What do the screens show for `O=C1c2cccc3c([N+](=O)[O-])ccc(c23)C(=O)N1O`?
Scp-1 inhibitor: 83.0*; LMPTP block: 22.2; DNMT1 block: 71.3*; SUMO1 PPI mod: 32.0; STEP block: 10.4

Results for COc1ccc(Nc2nc(NCc3cccs3)nc3ccsc23)cc1OC ?
LMPTP block: 56.3*; DNMT1 block: -9.4; SUMO1 PPI mod: -7.9; STEP block: 3.6

How did C=CCC[C@@H](Cc1ccc(F)cc1)C(=O)OC[C@H](Cc1c[nH]c2ccccc12)NC(=O)[C@@H](CC=C)CC(=O)N[C@@H](CO)Cc1ccccc1 do in these assays?
Scp-1 inhibitor: -12.4; LMPTP block: 1.9; DNMT1 block: 9.0; SUMO1 PPI mod: 4.4; STEP block: -2.5

Results for O=C(O)c1cccc(-c2ccc(/C=C3/SC(=Nc4ccccc4)N(Cc4cccnc4)C3=O)o2)c1 ?
Scp-1 inhibitor: 73.3*; LMPTP block: 0.7; DNMT1 block: 23.1; SUMO1 PPI mod: 81.9*; STEP block: 10.7

What do the screens show for `COc1ccc(N=Nc2ccc(O)c3ncccc23)cc1`?
Scp-1 inhibitor: -6.8; LMPTP block: 7.4; DNMT1 block: 71.0*; SUMO1 PPI mod: 51.1*; STEP block: 2.0

How did COc1ccc(NC(=O)/C=C/c2ccco2)cn1 do in these assays?
Scp-1 inhibitor: 10.7; LMPTP block: 2.0; DNMT1 block: 19.7; SUMO1 PPI mod: -11.3; STEP block: 0.8

What do the screens show for `CSc1nc(C)c2c(n1)N(c1ccc(C(C)C)cc1)CC2`?
Scp-1 inhibitor: 3.2; LMPTP block: 2.8; DNMT1 block: -3.9; SUMO1 PPI mod: 56.3*; STEP block: 3.9

Results for CCCc1nc2c(=O)n(C)c(=O)nc-2n(C)n1 ?
Scp-1 inhibitor: -7.4; LMPTP block: 71.5*; DNMT1 block: 96.8*; SUMO1 PPI mod: 27.3; STEP block: 75.6*

Results for CC(=O)Nc1sc2c(c1C#N)CCN(Cc1ccccc1)C2 ?
Scp-1 inhibitor: -4.8; LMPTP block: -1.6; DNMT1 block: 1.0; SUMO1 PPI mod: 4.2; STEP block: 3.1

How did COc1ccc(OCC(=O)Nc2cccc(-c3nc4ccccc4o3)c2)cc1 do in these assays?
Scp-1 inhibitor: -10.7; LMPTP block: 2.0; DNMT1 block: -6.0; SUMO1 PPI mod: 3.5; STEP block: 2.1

How did CN(C)C(=S)Nc1ccc(Cc2ccncc2)cc1 do in these assays?
Scp-1 inhibitor: -4.7; LMPTP block: -1.2; DNMT1 block: 0.3; SUMO1 PPI mod: -0.9; STEP block: -1.2

How did CC1CC(C)C[N+](=C2C=C(N3CCCC3)CC(C)(C)C2)C1 (stereo unspecified) do in these assays?
Scp-1 inhibitor: 96.4*; LMPTP block: -0.3; DNMT1 block: 5.0; SUMO1 PPI mod: 2.4; STEP block: 0.5

How did COc1ccc(C#Cc2c(-c3ccccc3)n(C)c3ccccc23)cc1 do in these assays?
Scp-1 inhibitor: -3.0; LMPTP block: 2.8; DNMT1 block: -9.6; SUMO1 PPI mod: -4.5; STEP block: -1.1

How did CC(Nc1nc(-c2ccccc2F)nc2ccccc12)c1ccccc1 (stereo unspecified) do in these assays?
Scp-1 inhibitor: 1.4; LMPTP block: 73.6*; DNMT1 block: -2.5; SUMO1 PPI mod: 0.8; STEP block: -0.5

What do the screens show for `Cc1cc(-c2ccc(C(C)C)c(S(=O)(=O)Nc3ccccn3)c2)on1`?
Scp-1 inhibitor: -3.8; LMPTP block: -0.5; DNMT1 block: 4.2; SUMO1 PPI mod: 2.6; STEP block: 0.2

What do the screens show for `CCCCN1C(=O)C(=O)NC[C@@H]1CC1CCCCC1`?
LMPTP block: 6.5; SUMO1 PPI mod: 44.7*

How did C=CCC[C@H](Cc1ccc(F)cc1)C(=O)OC[C@@H](Cc1c[nH]c2ccccc12)NC(=O)[C@@H](CC=C)CC(=O)N[C@@H](CO)Cc1ccccc1 do in these assays?
Scp-1 inhibitor: -7.7; LMPTP block: 1.2; DNMT1 block: -10.8; SUMO1 PPI mod: -4.9; STEP block: 5.8

Results for COc1ccc(OC)c(C2C(C(=O)c3ccccc3)=C(C)Nc3nc4ccccc4n32)c1 (stereo unspecified) ?
Scp-1 inhibitor: 28.3; LMPTP block: 0.8; DNMT1 block: 6.0; SUMO1 PPI mod: -2.4; STEP block: -0.6
